Measurements from ChEMBL document CHEMBL4715736, “Identification of anticancer agents based on the thieno[2,3-b]pyridine and 1H-pyrazole molecular scaffolds” (2016).

How the values were obtained:
Assay type in all cases: functional
HT-29 = test: Growth inhibition of human HT-29 cells assessed as cell growth at 0.01 uM incubated for 48 hrs by sulforhodamine B assay relative to control; conditions: read-out: Activity
ACHN = test: Growth inhibition of human ACHN cells incubated for 48 hrs by sulforhodamine B assay
Outline: (§1)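 NCI Developmental Therapeutics Program NCI60 panel. Compounds that were active in the 10 µM one-dose screen went on to dose–response testing. Growth at each concentration is expressed relative to untreated control (100%). GI50 (concentration giving 50% of maximal inhibition of proliferation) and TGI (concentration giving total growth inhibition) were derived from the curves.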

DU-145 [1] = test: Growth inhibition of human DU-145 cells incubated for 48 hrs by sulforhodamine B assay; outline: as §1
BT-549 [2] = test: Growth inhibition of human BT-549 cells assessed as cell growth at 1 uM incubated for 48 hrs by sulforhodamine B assay relative to control; conditions: read-out: Activity
TK-10 = test: Growth inhibition of human TK-10 cells assessed as cell growth at 0.1 uM incubated for 48 hrs by sulforhodamine B assay relative to control; conditions: read-out: Activity
UO-31 [3] = test: Growth inhibition of human UO-31 cells assessed as cell growth at 0.1 uM incubated for 48 hrs by sulforhodamine B assay relative to control; conditions: read-out: Activity
NCI/ADR-RES = test: Growth inhibition of human NCI/ADR-RES cells assessed as cell growth at 100 uM incubated for 48 hrs by sulforhodamine B assay relative to control; conditions: read-out: Activity
UACC-257 = test: Growth inhibition of human UACC-257 cells assessed as cell growth at 1 uM incubated for 48 hrs by sulforhodamine B assay relative to control; conditions: read-out: Activity
NCI-H522 [4] = test: Growth inhibition of human NCI-H522 cells assessed as cell growth at 0.1 uM incubated for 48 hrs by sulforhodamine B assay relative to control; conditions: read-out: Activity
MDA-MB-435 = test: Growth inhibition of human MDA-MB-435 cells assessed as cell growth at 100 uM incubated for 48 hrs by sulforhodamine B assay relative to control; conditions: read-out: Activity
CAKI-1 = test: Growth inhibition of human CAKI-1 cells assessed as cell growth at 0.1 uM incubated for 48 hrs by sulforhodamine B assay relative to control; conditions: read-out: Activity; outline: as §1
COLO 205 = test: Growth inhibition of human COLO 205 cells incubated for 48 hrs by sulforhodamine B assay; outline: as §1
HOP-92 = test: Growth inhibition of human HOP-92 cells assessed as cell growth at 1 uM incubated for 48 hrs by sulforhodamine B assay relative to control; conditions: read-out: Activity
UO-31 [5] = test: Growth inhibition of human UO-31 cells incubated for 48 hrs by sulforhodamine B assay
Outline: (§2)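 NCI DTP 60-line human tumour panel. Dose-response curves were run only for ligands active in the initial 10 µM screen. GI50 (concentration giving 50% of maximal inhibition of proliferation) and TGI (concentration giving total growth inhibition) were derived from these curves.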

SK-MEL-28 [6] = test: Growth inhibition of human SK-MEL-28 cells assessed as cell growth at 100 uM incubated for 48 hrs by sulforhodamine B assay relative to control; conditions: read-out: Activity
SN12C = test: Growth inhibition of human SN12C cells assessed as cell growth at 0.1 uM incubated for 48 hrs by sulforhodamine B assay relative to control; conditions: read-out: Activity
SNB-19 = test: Growth inhibition of human SNB-19 cells assessed as cell growth at 100 uM incubated for 48 hrs by sulforhodamine B assay relative to control; conditions: read-out: Activity
OVCAR-4 = test: Growth inhibition of human OVCAR-4 cells assessed as cell growth at 1 uM incubated for 48 hrs by sulforhodamine B assay relative to control; conditions: read-out: Activity
SR = test: Growth inhibition of human SR cells assessed as cell growth at 1 uM incubated for 48 hrs by sulforhodamine B assay relative to control; conditions: read-out: Activity
MDA-MB-231 [7] = test: Growth inhibition of human MDA-MB-231 cells assessed as cell growth at 0.1 uM incubated for 48 hrs by sulforhodamine B assay relative to control; conditions: read-out: Activity
NCI-H522 [8] = test: Growth inhibition of human NCI-H522 cells assessed as cell growth at 100 uM incubated for 48 hrs by sulforhodamine B assay relative to control; conditions: read-out: Activity
MDA-MB-231 [9] = test: Growth inhibition of human MDA-MB-231 cells incubated for 48 hrs by sulforhodamine B assay
Outline: (§3)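 NCI60 panel at the NCI Developmental Therapeutics Program. Only compounds active in the 10 µM screen went to dose-response testing. GI50, the concentration giving 50% of maximal inhibition of proliferation, and TGI, the concentration giving total growth inhibition, were derived from the dose-response curves.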

NCI-H23 [10] = test: Growth inhibition of human NCI-H23 cells assessed as cell growth at 1 uM incubated for 48 hrs by sulforhodamine B assay relative to control; conditions: read-out: Activity
NCI-H23 [11] = test: Growth inhibition of human NCI-H23 cells incubated for 48 hrs by sulforhodamine B assay; outline: as §3
Malme-3M [12] = test: Growth inhibition of human Malme-3M cells assessed as cell growth at 100 uM incubated for 48 hrs by sulforhodamine B assay relative to control; conditions: read-out: Activity
MDA-MB-231 [13] = test: Growth inhibition of human MDA-MB-231 cells assessed as cell growth at 0.01 uM incubated for 48 hrs by sulforhodamine B assay relative to control; conditions: read-out: Activity
OVCAR-3 = test: Growth inhibition of human OVCAR-3 cells incubated for 48 hrs by sulforhodamine B assay; outline: as §2
CCRF-CEM = test: Growth inhibition of human CCRF-CEM cells incubated for 48 hrs by sulforhodamine B assay; outline: as §1
DU-145 [14] = test: Growth inhibition of human DU-145 cells assessed as cell growth at 0.1 uM incubated for 48 hrs by sulforhodamine B assay relative to control; conditions: read-out: Activity; outline: as §1
BT-549 [15] = test: Growth inhibition of human BT-549 cells assessed as cell growth at 100 uM incubated for 48 hrs by sulforhodamine B assay relative to control; conditions: read-out: Activity
KM12 = test: Growth inhibition of human KM12 cells incubated for 48 hrs by sulforhodamine B assay; outline: as §3
SK-MEL-28 [16] = test: Growth inhibition of human SK-MEL-28 cells incubated for 48 hrs by sulforhodamine B assay; outline: as §2
Malme-3M [17] = test: Growth inhibition of human Malme-3M cells assessed as cell growth at 1 uM incubated for 48 hrs by sulforhodamine B assay relative to control; conditions: read-out: Activity
DU-145 [18] = test: Growth inhibition of human DU-145 cells assessed as cell growth at 0.01 uM incubated for 48 hrs by sulforhodamine B assay relative to control; conditions: read-out: Activity; outline: as §1
[19] = read-out: LC50 (the source's name)

Nc1c(C(=O)Nc2ccccc2)sc2nc3c(cc12)CN(Cc1ccccc1)CC3
growth at 0.01 µM (HT-29): 104% | GI50 (ACHN): 5.5 µM | TGI (ACHN): > 100 µM | CC50 (ACHN; [19]): > 100 µM | GI50 (DU-145 [1]): 14.8 µM | TGI (DU-145 [1]): > 100 µM | CC50 (DU-145 [1]; [19]): > 100 µM | growth at 1 µM (BT-549 [2]): 90% | growth at 0.1 µM (TK-10): 96% | growth at 0.1 µM (UO-31 [3]): 83% | growth at 100 µM (NCI/ADR-RES): 29% | growth at 1 µM (UACC-257): 84% | growth at 0.1 µM (NCI-H522 [4]): 87% | growth at 100 µM (MDA-MB-435): -6% | growth at 0.1 µM (CAKI-1): 86% | GI50 (COLO 205): 24 µM | LC50 (concentration killing 50% of cells) (COLO 205): > 100 µM | TGI (COLO 205): > 100 µM | growth at 1 µM (HOP-92): 74% | GI50 (UO-31 [5]): 6.14 µM | TGI (UO-31 [5]): > 100 µM | CC50 (UO-31 [5]; [19]): > 100 µM | growth at 100 µM (SK-MEL-28 [6]): 28% | growth at 0.1 µM (SN12C): 94% | growth at 100 µM (SNB-19): 25% | growth at 1 µM (OVCAR-4): 66% | growth at 1 µM (SR): 82% | growth at 0.1 µM (MDA-MB-231 [7]): 100% | growth at 100 µM (NCI-H522 [8]): 31% | GI50 (MDA-MB-231 [9]): 5.81 µM | TGI (MDA-MB-231 [9]): > 100 µM | CC50 (MDA-MB-231 [9]; [19]): > 100 µM | growth at 1 µM (NCI-H23 [10]): 101% | GI50 (NCI-H23 [11]): 21.7 µM | LC50 (50% lethal concentration) (NCI-H23 [11]): > 100 µM | TGI (NCI-H23 [11]): > 100 µM | growth at 100 µM (Malme-3M [12]): 14% | growth at 0.01 µM (MDA-MB-231 [13]): 101% | GI50 (OVCAR-3): 11.4 µM | TGI (OVCAR-3): > 100 µM | CC50 (OVCAR-3; [19]): > 100 µM | GI50 (CCRF-CEM): 50.3 µM | LC50 (CCRF-CEM): > 100 µM | TGI (CCRF-CEM): > 100 µM | growth at 0.1 µM (DU-145 [14]): 107% | growth at 100 µM (BT-549 [15]): -2% | GI50 (KM12): 19.1 µM | LC50 (KM12): > 100 µM | TGI (KM12): > 100 µM | GI50 (SK-MEL-28 [16]): 23.2 µM | LC50 (SK-MEL-28 [16]): > 100 µM | TGI (SK-MEL-28 [16]): > 100 µM | growth at 1 µM (Malme-3M [17]): 87% | growth at 0.01 µM (DU-145 [18]): 106%
